Bioassay records deposited in PubChem BioAssay by Broad Institute.
T cruzi growth – T. cruzi proliferation inhibition. hit rate 5.9% among 77,000. AID 624255. T. cruzi beta-gal in NIH3T3, GalScreen luminescence, 90 h. inhibition, % at 8.34 µM;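 active means mean inhibition above about 93%, with at least 55% of replicates each passing it, limit read from the data, passing the limit was not always enough; inconclusive means only one of those two conditions holds; inactive means neither condition holds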
KDM4C inh – blocks human GASC-1 (KDM4C) demethylase activity; Q9H3R0; GST-KDM4C 2-372, H3K9me3 peptide, LANCE TR-FRET; inhibition, % at 12.5 µM; hit rate 0.15% among 96,000; AID 720574;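 active means mean replicate inhibition above about 25%, with at least 55% of replicates also reaching it, limit read from the data, passing the limit was not always enough; inconclusive means only one of those two conditions met; inactive means neither condition met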
Target sequence (Q9H3R0 2-372 limits assumed): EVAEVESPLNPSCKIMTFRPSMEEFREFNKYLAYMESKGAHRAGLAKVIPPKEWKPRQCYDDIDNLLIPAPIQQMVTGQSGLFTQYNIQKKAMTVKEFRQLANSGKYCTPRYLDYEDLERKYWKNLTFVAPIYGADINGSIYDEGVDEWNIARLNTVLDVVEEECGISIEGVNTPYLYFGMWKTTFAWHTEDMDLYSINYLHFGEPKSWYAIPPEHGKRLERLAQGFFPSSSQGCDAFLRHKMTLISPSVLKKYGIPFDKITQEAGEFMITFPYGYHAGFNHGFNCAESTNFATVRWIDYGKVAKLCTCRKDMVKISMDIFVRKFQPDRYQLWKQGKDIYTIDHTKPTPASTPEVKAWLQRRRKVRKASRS
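Test system: N-terminal GST-fused human GASC-1 (KDM4C) fragment, residues 2-372; quantity: GASC-1 enzyme at 10 nM final in reaction; dosing: single dose; schedule: 30 min demethylation and 1 h detection at room temperature; signal: LANCE TR-FRET, excitation 340 nm, emissions 618 and 671 nm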
IDH1 R132H inh – blocks human IDH1 R132H reductase activity. diaphorase/resazurin fluorescence, 60 min. hit rate 0.18% among 70,000. inhibition, % at 10 µM. O75874; in the data active means inhibition above about 34%; inconclusive means no clear call, values can overlap the other calls; inactive means below about 11%;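 further: 0% = DMSO and 100% = no enzyme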
* marks the source's active call; other numbers are inactive results; ? = inconclusive; / = not tested or not shown. This excerpt belongs to a sample that is enriched for hits.

SMILES | T cruzi growth | KDM4C inh | IDH1 R132H inh
COCc1cn(CC[C@H]2CC[C@H](NC(=O)Nc3ccc(OC)cc3)[C@H](CO)O2)nn1 | 13 | 89* | 89*
CC(C)(O[C@@H]1O[C@H](CO)[C@@H](O)[C@H](O)[C@H]1O)[C@@H](O)COc1c2ccoc2cc2oc(=O)ccc12 | / | / | 2
C[C@H]1CN([C@@H](C)CO)C(=O)c2cc(NC(=O)NC3CCCCC3)ccc2O[C@@H]1CN(C)Cc1ccc(Cl)c(Cl)c1 | 50 | 1 | 0
COc1cc(OC)c(C(=O)NCCCN(C)C)cc1OC | / | / | -1
COC(=O)CSc1nnc(-c2cc(OC)c(OC)c(OC)c2)n1C | / | / | 0
CC(C)NC(=O)N1CC[C@@H]2[C@H]1c1cc(-c3cccc(F)c3)ccc1N(C)[C@H]2CO | 75 | -1 | /
COc1cccc(C#Cc2ccc3c(c2)O[C@@H](CN(C)C(=O)c2ccccn2)[C@H](C)CN([C@H](C)CO)S3(=O)=O)c1 | 119* | 1 | /
C[C@H]1CCCCO[C@H](CN(C)C(=O)Nc2cccc3ccccc23)[C@@H](C)CN([C@@H](C)CO)C(=O)c2cc(NS(=O)(=O)c3ccccc3)ccc2O1 | / | -1 | /
COCC(=O)N(C)C[C@H]1Oc2ncc(C#CC3(O)CCCC3)cc2C(=O)N([C@@H](C)CO)C[C@H]1C | 30 | 31* | 13
C[C@H]1CCCCO[C@@H](CN(C)Cc2ccncc2)[C@@H](C)CN([C@@H](C)CO)C(=O)c2cc(NC(=O)Nc3cccc4ccccc34)ccc2O1 | 99* | 1 | -5
CN(C)CC#Cc1ccc([C@@H]2[C@@H](CO)N3CCCCN(S(=O)(=O)c4ccccc4)C[C@@H]23)cc1 | 78 | 32* | /
Cc1cc(-c2ccc(N=Nc3cc(S(=O)(=O)O)c4ccccc4c3N)c(C)c2)ccc1N=Nc1cc(S(=O)(=O)O)c2ccccc2c1N | / | / | 43*
O=C(Nc1cccc(F)c1)N1CCCCN2[C@@H](CO)[C@@H](c3ccc(C#CC4CC4)cc3)[C@@H]2C1 | 70 | -2 | /
CCOc1ccccc1-c1nc(SCC(=O)N2c3ccccc3Sc3ccccc32)n[nH]1 | / | / | 0
Cc1cccc(NC(=O)C2CC(=O)n3c(nc4ccccc43)N2)c1 (stereo unspecified) | / | / | 0
CCCC#Cc1ccc([C@@H]2[C@@H](CO)N3CCCCN(S(=O)(=O)Cc4ccccc4)C[C@@H]23)cc1 | 84 | -2 | /
C[C@H]1CN([C@@H](C)CO)C(=O)c2cccc(NC(=O)Nc3ccc(F)cc3)c2O[C@H]1CN(C)S(=O)(=O)c1cccs1 | -127 | 1 | 1
CCCN1[C@H](C(=O)N[C@@H](C)c2ccccc2)[C@@H](CO)[C@@H]2Cn3c(cccc3=O)[C@@H]21 | / | 38* | /
C[C@H](O)C#Cc1ccc2c(c1)O[C@H](CN(C)Cc1cncnc1)[C@@H](C)CN([C@@H](C)CO)S2(=O)=O | -40 | 7 | -2
C[C@@H]1CCCCO[C@H](CN(C)C(=O)Nc2ccccc2)[C@@H](C)CN([C@@H](C)CO)C(=O)c2cc(NC(=O)Cc3ccccc3)ccc2O1 | 21 | 0 | -1
Cc1ccc(S(=O)(=O)N(C)C[C@H]2OCCCC[C@H](C)Oc3ccc(NS(=O)(=O)c4ccc(F)cc4)cc3C(=O)N([C@@H](C)CO)C[C@H]2C)cc1 | 115* | -1 | 2
C[C@@H]1CN([C@@H](C)CO)C(=O)c2cc(C#CC3CCCC3)cnc2O[C@@H]1CN(C)C(=O)Nc1ccccc1 | 63 | -1 | /
CC(C)NC(=O)N(C)C[C@@H]1Oc2cc(C#Cc3cccc(F)c3)ccc2S(=O)(=O)N([C@@H](C)CO)C[C@@H]1C | 92 | -1 | -5
Cc1cc(O)cc(Oc2cc(C)cc(O)c2O)c1 | / | / | 56*
C=C1C2=C(C(=O)N1OC)[C@H](O)[C@](C)(O)[C@H](CCCCC)O2 | / | / | 0
SMILES | T cruzi growth | KDM4C inh | IDH1 R132H inh
Cc1cccc(-c2ccc([C@@H]3[C@@H](CO)N4C(=O)CN(C(=O)c5ccc6c(c5)OCO6)C[C@H]34)cc2)c1 | / | -1 | /
C[C@@H]1CN([C@H](C)CO)C(=O)c2cc(C#Cc3ccncc3)cnc2O[C@@H]1CN(C)C(=O)c1ccccc1F | / | 4 | 36*
Cc1cccc(C)c1OCC(=O)NCc1cccnc1 | / | / | 3
COc1cccc2cc(-c3nnc(SCC(=O)c4ccccc4)n3C)oc12 | / | / | 0
CC(C)NC(=O)N(C)C[C@@H]1Oc2cc(C#Cc3cccc(F)c3)ccc2S(=O)(=O)N([C@H](C)CO)C[C@@H]1C | 61 | 14 | 0
COCC#Cc1ccc2c(c1)O[C@H](CN(C)Cc1cncnc1)[C@H](C)CN([C@H](C)CO)S2(=O)=O | 15 | -1 | 3
O=C(CN1CCOCC1)N[C@@H]1CC[C@H](CCNC(=O)Nc2cc(F)ccc2F)O[C@H]1CO | -19 | 31* | 12
Cc1cccc(S(=O)(=O)N2CCCCN3[C@H](CO)[C@@H](c4ccc(C#C[C@@H](C)O)cc4)[C@@H]3C2)c1 | 66 | 0 | /
Cc1nc2ccccc2nc1CSc1nc2ccccc2s1 | / | / | 0
O=C(CN1CCOCC1)NCC[C@H]1CC[C@H](NC(=O)Nc2ccc(F)cc2)[C@H](CO)O1 | -5 | 69* | 73*
O=C(NCC(F)(F)F)[C@@H]1[C@@H](CO)[C@@H]2Cn3c(ccc(-c4cccnc4)c3=O)[C@@H]2N1Cc1ccncc1 | 6 | 38* | /
CCN1[C@H](C(=O)N[C@H](C)c2ccccc2)[C@@H](CO)[C@@H]2Cn3c(ccc(-c4cccc(F)c4)c3=O)[C@@H]21 | 76 | 9 | /
CO[C@H]1CN(C)C(=O)c2ccc(NS(=O)(=O)c3cccc(Cl)c3)cc2OC[C@@H](C)NC[C@H]1C | 73 | 43* | 72*
COC(=O)c1sccc1NC(=O)c1cc(-c2ccccn2)nc2ccc(Br)cc12 | / | / | 0
O=C(Nc1c(Cl)cc(Cl)cc1C(=O)NCc1cccnc1)c1cccc([N+](=O)[O-])c1 | / | / | 1
C[C@@H]1O[C@@H](O[C@H]2[C@H](O[C@H]3CC[C@@]4(C)C(CC[C@]5(C)C4C=C[C@]46OC[C@@]7(CCC(C)(C)C[C@H]74)[C@@H](O)C[C@]65C)[C@]3(C)CO)O[C@H](CO)[C@@H](O)[C@@H]2O[C@@H]2O[C@H](CO)[C@@H](O[C@@H]3O[C@@H](C)[C@H](O)[C@@H](O)[C@H]3O)[C@H](O)[C@H]2O)[C@H](O)[C@H](O)[C@H]1O (stereo partly specified) | / | / | 0
C[C@@H]1CCCCO[C@H](CN(C)S(=O)(=O)c2ccccc2)[C@@H](C)CN([C@H](C)CO)C(=O)c2cc(NS(=O)(=O)c3ccc(F)cc3)ccc2O1 | 14 | -1 | 0
C[C@H]1CN([C@@H](C)CO)C(=O)c2cc(NS(=O)(=O)c3ccc(Cl)cc3)ccc2O[C@@H]1CN(C)Cc1ccc(Cl)c(Cl)c1 | 89 | 1 | 3
CCc1ccc(CCC(=O)Nc2ccc3ccccc3c2)o1 | / | / | 0
C[C@H](CO)N1C[C@H](C)[C@H](CN(C)C)Oc2cc(C#Cc3ccc(F)cc3)ccc2S1(=O)=O | -168 | 1 | -1
CCC(C)[C@@H](CO[C@@H](Cc1ccccc1)C(=O)N[C@@H](CCS(C)(=O)=O)C(=O)OC(C)C)NC[C@@H](N)CS (stereo partly specified) | / | / | 60*
O=C(CCn1cnc2ccccc2c1=O)Nc1cccc(C(=O)c2ccccc2)c1 | / | / | 0
COCC(=O)N(C)C[C@@H]1Oc2ncc(C#Cc3cccnc3)cc2C(=O)N([C@@H](C)CO)C[C@H]1C | 58 | 37* | 11
O=C(O)c1ccc(CNC(=O)c2ccc(NC(=O)c3ccco3)cc2)cc1 | / | / | 0
O=C(N[C@H]1CC[C@H](CCNS(=O)(=O)Cc2ccccc2)O[C@H]1CO)c1ccc2c(c1)OCO2 | 16 | 35* | 5
O=C(CN1C(=O)c2cccc3cccc1c23)Nc1cccc([N+](=O)[O-])c1 | / | / | 0
Cc1noc(C)c1NC(=O)N(C)C[C@@H]1Oc2cc(C#CCN(C)C)ccc2S(=O)(=O)N([C@H](C)CO)C[C@H]1C | 31 | 52* | 44*
